Assay results as given in ChEMBL document CHEMBL2034843, “3α-Hydroxymasticadienonic acid as an antiproliferative agent that impairs mitochondrial functions” (J Nat Prod, 2012).
Active and inactive are the calls of the source. The rule behind the calls is not given here.

Legend:
Rattus norvegicus [1] = species on record: Rattus norvegicus; experiment: Induction of mitochondrial dysfunction in rat liver mitochondria assessed as change in membrane potential by spectrophotometric analysis; assay type: functional
Rattus norvegicus [2] = species on record: Rattus norvegicus; experiment: Induction of mitochondrial dysfunction in rat liver mitochondria assessed as decrease in mitochondrial redox level at 100 uM after 15 mins by absorption spectrophotometric analysis in presence of 50 uM Ca2+; assay type: functional; set-up: scale not given: the % may be the effect or the level left
How it was run: (§1)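 Mitochondrial protein thiol oxidation assayed per Santos et al. after 15 min incubation of rat liver mitochondria (1 mg protein/mL, 20 °C, succinate/rotenone standard medium). Results as % reduced thiols, mean ± SD, four independent experiments.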

Rattus norvegicus [3] = species on record: Rattus norvegicus; experiment: Hepatoprotective activity in rat liver mitochondria assessed as change in mitochondrial pyridine nucleotide redox level at 100 uM after 15 mins by fluorometric analysis in presence of Ca2+
Rattus norvegicus [4] = species on record: Rattus norvegicus; experiment: Induction of mitochondrial dysfunction in rat liver mitochondria assessed as increase in colloid-osmotic swelling at 10 uM by spectrophotometric analysis in presence of 50 uM Ca2+ and ADP; assay type: functional
How it was run: (§2)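 Swelling read as the 540 nm absorbance decrease in succinate-energized rat liver mitochondria (1 mg protein/mL, 20 °C, pH 7.4 sucrose/HEPES medium) with 50 μM Ca2+. Added agents where indicated: 1 μM CsA, 5 μM bongkrekic acid, 1 mM ADP, 2 μM ruthenium red, 10 μM NEM, 1 mM DTE. At least five repeats.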

Rattus norvegicus [5] = species on record: Rattus norvegicus; experiment: Induction of mitochondrial dysfunction in rat liver mitochondria assessed as increase in colloid-osmotic swelling at 10 uM by spectrophotometric analysis in presence of 50 uM Ca2+ and cyclosporin A; assay type: functional; how it was run: as §2
Rattus norvegicus [6] = species on record: Rattus norvegicus; experiment: Hepatoprotective activity in rat liver mitochondria assessed as inhibition of Ca2+-induced mitochondrial swelling at > 20 uM by spectrophotometric analysis; assay type: functional
How it was run: (§3)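 Absorbance change at 540 nm of rat liver mitochondrial suspensions (1 mg protein/mL, 20 °C, succinate/rotenone energized, 250 mM sucrose, 10 mM HEPES pH 7.4, 1 mM phosphate); a fall in absorbance taken as swelling. Ca2+ at 50, 70 or 90 μM as specified, or omitted. Runs repeated at least four times.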

Rattus norvegicus [7] = species on record: Rattus norvegicus; experiment: Induction of mitochondrial dysfunction in rat liver mitochondria assessed as increase in mitochondrial swelling at 10 uM by spectrophotometric analysis in presence of 70 uM Ca2+; assay type: functional; how it was run: as §3
Rattus norvegicus [8] = species on record: Rattus norvegicus; experiment: Induction of mitochondrial dysfunction in rat liver mitochondria assessed as apoptosis inducing factor release at 10 uM after 15 mins by Western blot analysis; assay type: functional
How it was run: (§4)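 Mitochondria (1 mg protein/mL) held 15 min at 20 °C in standard succinate/rotenone medium with or without Ca2+, then centrifuged 13000g, 10 min, 4 °C. Supernatants concentrated, resolved by SDS-PAGE (15% for cyt c, 10% for AIF) and immunoblotted with mouse anti-cyt c or rabbit anti-AIF.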

Rattus norvegicus [9] = species on record: Rattus norvegicus; experiment: Induction of mitochondrial dysfunction in rat liver mitochondria assessed as decrease in membrane potential at 100 uM by spectrophotometric analysis in presence of 1 uM MPT inhibitor cyclosporin A; assay type: functional
How it was run: (§5)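 Membrane potential (ΔΨ) derived from TPP+ distribution across the inner membrane, measured with a TPP+-selective electrode. Ca2+ 50 μM where indicated; cyclosporin A 1 μM where indicated.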

Rattus norvegicus [10] = species on record: Rattus norvegicus; experiment: Induction of mitochondrial dysfunction in rat liver mitochondria assessed as decrease in membrane potential at 1 uM by spectrophotometric analysis in presence of 50 uM Ca2+; assay type: functional; conditions: in the assay text read “TPP+-selective electrode” for “spectrophotometric analysis”, TDE = time-dependent effect; how it was run: as §5
Rattus norvegicus [11] = species on record: Rattus norvegicus; experiment: Induction of mitochondrial dysfunction in rat liver mitochondria assessed as Ca2+ accumulation at 10 uM after 1 to 2 mins by spectrophotometric analysis; assay type: functional
How it was run: (§6)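 Ca2+ movements in rat liver mitochondria (1 mg protein/mL, 20 °C, succinate/rotenone medium) exposed to 70 μM Ca2+; Ca2+ in mitochondrial pellets measured by atomic absorption spectroscopy, uptake expressed per mg protein.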

Rattus norvegicus [12] = species on record: Rattus norvegicus; experiment: Induction of mitochondrial dysfunction in rat liver mitochondria assessed as decrease in mitochondrial redox level at 10 uM after 15 mins by absorption spectrophotometric analysis; assay type: functional; set-up: scale not given: the % may be the effect or the level left; how it was run: as §1
Rattus norvegicus [13] = species on record: Rattus norvegicus; experiment: Induction of mitochondrial dysfunction in rat liver mitochondria assessed as decrease in membrane potential at 10 uM by spectrophotometric analysis in presence of 50 uM Ca2+; assay type: functional; conditions: TDE = time-dependent effect; how it was run: as §5
Rattus norvegicus [14] = species on record: Rattus norvegicus; experiment: Hepatoprotective activity in rat liver assessed as increase in mitochondrial membrane potential at 100 uM by spectrophotometric analysis in presence of 50 uM Ca2+; assay type: functional; conditions: Mitochondria; how it was run: as §5
Rattus norvegicus [15] = species on record: Rattus norvegicus; experiment: Induction of mitochondrial dysfunction in rat liver mitochondria assessed as decrease in membrane potential at 5 uM by spectrophotometric analysis in presence of 50 uM Ca2+; assay type: functional; conditions: TDE = time-dependent effect; how it was run: as §5
Rattus norvegicus [16] = species on record: Rattus norvegicus; experiment: Induction of mitochondrial dysfunction in rat liver mitochondria assessed as increase in colloid-osmotic swelling at 10 uM by spectrophotometric analysis in presence of 50 uM Ca2+ and Ca2+ transport inhibitor ruthedium red; assay type: functional; how it was run: as §2
Rattus norvegicus [17] = species on record: Rattus norvegicus; experiment: Induction of mitochondrial dysfunction in rat liver mitochondria assessed as cytochrome c release at 10 uM after 15 mins by Western blot analysis in presence of Ca2+; assay type: functional; how it was run: as §4
Rattus norvegicus [18] = species on record: Rattus norvegicus; experiment: Induction of mitochondrial dysfunction in rat liver mitochondria assessed as decrease in mitochondrial pyridine nucleotide redox level at 10 uM after 15 mins by fluorometric analysis in presence of Ca2+
Rattus norvegicus [19] = species on record: Rattus norvegicus; experiment: Induction of mitochondrial dysfunction in Ca2+-stimulated rat liver mitochondria assessed as decrease in SH mitochondrial redox level at 10 uM after 15 mins by absorption spectrophotometric analysis in presence of dithiothreitol; assay type: functional; how it was run: as §1
Rattus norvegicus [20] = species on record: Rattus norvegicus; experiment: Induction of mitochondrial dysfunction in Ca2+-stimulated rat liver mitochondria assessed as decrease in mitochondrial redox level at 10 uM after 15 mins by absorption spectrophotometric analysis in presence of Ca2+ transport inhibitor ruthedium red; assay type: functional; how it was run: as §1
Rattus norvegicus [21] = species on record: Rattus norvegicus; experiment: Induction of mitochondrial dysfunction in rat liver mitochondria assessed as decrease in mitochondrial redox level at 10 uM after 15 mins by absorption spectrophotometric analysis in presence of 50 uM Ca2+; assay type: functional; set-up: scale not given: the % may be the effect or the level left; how it was run: as §1
Rattus norvegicus [22] = species on record: Rattus norvegicus; experiment: Induction of mitochondrial dysfunction in rat liver mitochondria assessed as increase in colloid-osmotic swelling at 100 uM by spectrophotometric analysis in presence of 50 uM Ca2+; assay type: functional; how it was run: as §3
Rattus norvegicus [23] = species on record: Rattus norvegicus; experiment: Induction of mitochondrial dysfunction in rat liver mitochondria assessed as cytochrome c release at 10 uM after 15 mins by Western blot analysis; assay type: functional; how it was run: as §4
Rattus norvegicus [24] = species on record: Rattus norvegicus; experiment: Hepatoprotective activity in rat liver assessed as inhibition of colloid-osmotic mitochondrial swelling at 100 uM by spectrophotometric analysis in presence of 90 uM Ca2+; conditions: Mitochondria
Rattus norvegicus [25] = species on record: Rattus norvegicus; experiment: Induction of mitochondrial bioenergetics dysfunction in rat liver mitochondria assessed as decrease in respiratory control index at 25 uM by using clark electrode; assay type: functional
How it was run: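 Isolated rat liver mitochondria (1 mg protein/mL), 20 °C, sucrose/HEPES pH 7.4 medium with 5 mM succinate plus 1.25 μM rotenone and 1 mM phosphate. O2 uptake followed with a Clark electrode; 300 μM ADP added to start state 3. RCI = V3/V4 (state 3 over state 4 rate). Five experiments.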

Rattus norvegicus [26] = species on record: Rattus norvegicus; experiment: Induction of mitochondrial dysfunction in rat liver mitochondria assessed as blockage of Ca2+ release at 100 uM by spectrophotometric analysis; assay type: functional; conditions: in the assay text read “Ca2+ accumulation” for “Ca2+ release”; how it was run: as §6

For `C/C(=C/CC[C@H](C)[C@@H]1CC[C@]2(C)C3=CC[C@H]4C(C)(C)[C@H](O)CC[C@]4(C)[C@H]3CC[C@@]12C)C(=O)O`, the Activity (Rattus norvegicus [1]) was “Dose-dependent effect”, the Activity (Rattus norvegicus [2]) was 25% and the Activity (Rattus norvegicus [3]) was “Active”. For the same compound, the Activity (Rattus norvegicus [4]) was “inactive”, the Activity (Rattus norvegicus [5]) was “inactive” and the Activity (Rattus norvegicus [6]) was “Active”. The Activity (Rattus norvegicus [7]) was “Active”, the Activity (Rattus norvegicus [8]) was “inactive” and the Activity (Rattus norvegicus [9]) was “Active”. The Activity (Rattus norvegicus [10]) was “tde”, the Activity (Rattus norvegicus [11]) was “inactive” and the Activity (Rattus norvegicus [12]) was 20%. The Activity (Rattus norvegicus [13]) was “tde”, the Activity (Rattus norvegicus [14]) was “Active” and the Activity (Rattus norvegicus [15]) was “tde”. The Activity (Rattus norvegicus [16]) was “inactive”, the Activity (Rattus norvegicus [17]) was “Active” and the Activity (Rattus norvegicus [18]) was “Active”. The Activity (Rattus norvegicus [19]) was “inactive”, the Activity (Rattus norvegicus [20]) was “inactive” and the Activity (Rattus norvegicus [21]) was 50%. The Activity (Rattus norvegicus [22]) was “Active”, the Activity (Rattus norvegicus [23]) was “inactive” and the inhibition (Rattus norvegicus [24]) was “Active”. For the same compound, the Activity (Rattus norvegicus [25]) was “Active” and the Activity (Rattus norvegicus [26]) was “Active”.
